The text below walks through data of ChEMBL document CHEMBL4373656, “A MedChem toolbox for cereblon-directed PROTACs” (Medchemcomm, 2019).

Calls of active or inactive are those of the source. The rule behind the calls is not given here. *1 amine or outer side, *2 acyl side, *3 side chain or, on linkers, in order; H or OH if unused. Where a SMILES comes first, the peptide text is derived from it. The star is where a group is joined. X1 = O=C1CCC(N2C(=O)c3cccc(NCCCOCCCCOCCCN*)c3C2=O)C(=O)N1; Suc = O=C(CCC(=O)[*:2])[*:1]

The target of assay [1] is T1, Cereblon/Ikaros (Homo sapiens) (UniProt Q96SW2+Q13422). The assay can be described thus: Protac activity at CRBN/ IKZF1 in human MM1S cells assessed as IKZF1 degradation by measuring IKZF1/tubulin ratio at 0.1 uM after 16 hrs by Western blot analysis relative to tubulin. Type of assay: cell-based. Further details: unit not given here. In outline: (§1)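 MM1S multiple myeloma cells were exposed to each compound for 16 h at the indicated concentrations, including 100 nM and 1 μM. Lysates were analysed by western blot for CRBN and for the neo-substrate IKZF1.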
(In general: In western blotting, separated proteins are transferred to a membrane and probed.)

Assay [2] has as its target T1, Cereblon/Ikaros (Homo sapiens). The assay can be described thus: Protac activity at CRBN/ IKZF1 in human MM1S cells assessed as CRBN degradation at 100 nM to 1 uM after 16 hrs by Western blot analysis. Type of assay: cell-based. The gist of the method: as §1
Assay [3] has the same target. The assay can be described thus: Protac activity at CRBN/ IKZF1 in human MM1S cells assessed as reduction in IKZF1 degradation at 0.001 to 0.01 uM after 16 hrs by Western blot analysis. The format is cell-based.
A further assay deals with MM1.S. The assay can be described thus: Antiproliferative activity against human MM1S cells at 1 nM to 10 uM after 4 hrs by CellTiter-Glo assay. The format is functional, cell-based. For orientation: In ATP-based viability assays light output follows the ATP content of the culture.
Assay [4] addresses T1, Cereblon/Ikaros (Homo sapiens). The assay can be described thus: Protac activity at CRBN/ IKZF1 in human MM1S cells assessed as Bax protein expression at 0.1 to 10 uM after 16 hrs by Western blot analysis relative to tubulin. The format is cell-based.

As for `O=C1CCC(N2C(=O)c3cccc(NCCOCCOCCNc4cccc5c4C(=O)N(C4CCC(=O)NC4=O)C5=O)c3C2=O)C(=O)N1` (stereo not given), the Ratio in assay [1] is 79.
On to `O=C(CC12CC3CC(CC(C3)C1)C2)NCCOCCOCCNc1cccc2c1C(=O)N(C1CCC(=O)NC1=O)C2=O` (stereo not given), for which, in assay [1], the Ratio came to 7.1. Besides, the result in assay [2] was inactive. Also, the outcome (in assay [3]; with MM1.S) was Active.
In the case of `O=C(CC12CC3CC(CC(C3)C1)C2)NCCCOCCOCCOCCCNc1cccc2c1C(=O)N(C1CCC(=O)NC1=O)C2=O` (stereo not given), the Ratio in assay [1] turned out to be 24. Further, in assay [2], the outcome was inactive.
As to `O=C(CC12CC3CC(CC(C3)C1)C2)NCCOCCOCCOCCNc1cccc2c1C(=O)N(C1CCC(=O)NC1=O)C2=O` (stereo not given), the Ratio in assay [1] turned out to be 16. Also, in assay [2], the result was inactive.
The like results for `O=C(CC12CC3CC(CC(C3)C1)C2)NCCCOCCOCCCNc1cccc2c1C(=O)N(C1CCC(=O)NC1=O)C2=O` (stereo not given) were, in that order, 15 and “inactive”.
The like results for `O=C(CC12CC3CC(CC(C3)C1)C2)NCCCOCCCCOCCCNc1cccc2c1C(=O)N(C1CCC(=O)NC1=O)C2=O` (stereo not given) were, in that order, 30 and “inactive”.
As to `CSCC[C@H](NC(=O)[C@@H]1CCCN1C(=O)[C@@H](NC(=O)CCC(=O)NCCCOCCCCOCCCNc1cccc2c1C(=O)N(C1CCC(=O)NC1=O)C2=O)C(C)C)C(=O)N[C@@H](CC(C)C)C(=O)N[C@@H](CCCCN)C(=O)O` (stereo not given in full) ({X1-Suc}-VPMLK-OH), the outcome in assay [4] was inactive.
On to `Cc1ncsc1-c1ccc(CNC(=O)[C@@H]2C[C@@H](O)CN2C(=O)[C@@H](NC(=O)CCCCOCCCCCOCCCCCCNc2cccc3c2C(=O)N(C2CCC(=O)NC2=O)C3=O)C(C)(C)C)cc1` (stereo not given in full), for which the Ratio in assay [1] came to 99.
